The source made the active and inactive calls. The calls are words filed in the database; no cut-off is given here.
Tests used:
Adenosine receptor A1 [1] = target: T1, Adenosine receptor A1 (Homo sapiens, UniProt P30542); assay: Antagonist activity at human adenosine A1 receptor expressed in Flp-In-CHO cell membrane assessed as inhibition of NECA-induced cAMP accumulation in presence of forskolin measured after 40 mins by alpha screen LANCE assay; type: functional, cell membranes
T1 sequence (P30542 whole entry): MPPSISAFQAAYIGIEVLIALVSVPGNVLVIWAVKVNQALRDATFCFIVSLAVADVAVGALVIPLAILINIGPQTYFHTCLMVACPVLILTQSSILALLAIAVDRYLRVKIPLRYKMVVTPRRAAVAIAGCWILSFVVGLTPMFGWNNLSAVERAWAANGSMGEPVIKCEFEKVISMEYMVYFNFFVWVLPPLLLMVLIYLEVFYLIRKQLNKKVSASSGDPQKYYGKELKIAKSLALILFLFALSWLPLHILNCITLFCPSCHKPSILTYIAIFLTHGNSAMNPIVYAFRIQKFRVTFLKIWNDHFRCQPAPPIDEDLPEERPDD

Adenosine receptor A1 [2] = target: T1, Adenosine receptor A1; assay: Antagonist activity at human adenosine A1 receptor expressed in Flp-In-CHO cell membrane assessed as inhibition of forskolin-stimulated cAMP accumulation preincubated for 5 min followed by forskolin stimulation and further incubated for 30 mins in presence of NECA by alphascreen LANCE assay
Adenosine receptor A2b = target: T2, Adenosine receptor A2b (Homo sapiens, UniProt P29275); assay: (§1) Antagonist activity at human adenosine A2B receptor expressed in Flp-In-CHO cell membrane assessed as inhibition of NECA-induced cAMP accumulation in presence of forskolin measured after 40 mins by alpha screen LANCE assay; type: functional
T2 sequence (P29275 whole entry): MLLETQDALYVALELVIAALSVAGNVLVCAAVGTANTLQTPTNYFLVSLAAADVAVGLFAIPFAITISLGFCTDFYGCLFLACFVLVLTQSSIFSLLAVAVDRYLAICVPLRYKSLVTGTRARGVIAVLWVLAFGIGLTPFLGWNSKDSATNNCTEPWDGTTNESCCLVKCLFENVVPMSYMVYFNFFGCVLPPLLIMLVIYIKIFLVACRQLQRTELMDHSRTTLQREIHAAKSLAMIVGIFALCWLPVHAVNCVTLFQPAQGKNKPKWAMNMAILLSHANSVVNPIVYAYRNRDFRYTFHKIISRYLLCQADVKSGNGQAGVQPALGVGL
Summary of the method: (§2)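 A2BR-FlpInCHO cells seeded at 30000 cells/well and incubated overnight at 37 °C. Antagonists tested against a submaximal (EC80) NECA concentration; NECA curves run alongside. cAMP response normalized to buffer (0%) and 3 μM forskolin (100%). Affinity derived by fitting NECA–antagonist interaction data to a competitive model. Duplicates, ≥3 experiments.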

Adenosine receptor A1 [3] = target: T1, Adenosine receptor A1; assay: Displacement of [3H] DPCPX from human A1 adenosine receptor expressed in Flp-In-CHO cell membrane incubated for 4 hrs by microbeta scintillation counting method; type: cell membranes
Adenosine receptor A1 [4] = target: T1, Adenosine receptor A1; assay: Displacement of [3H] DPCPX from human adenosine A1 receptor expressed in Flp-In-CHO cell membrane incubated for 3 hrs followed by compound washout and further incubated for 4 hrs with radioligand by microbeta scintillation counting method; type: cell membranes
[5] = target: T3, Adenosine receptor A1 (Homo sapiens) (UniProt P30542); details: Flp-In-CHO, Membrane, filed as antagonist, time 40.0 min
T3 sequence (whole entry): T1 sequence (P30542 whole entry)

[6] = target: T3, Adenosine receptor A1 (Homo sapiens); details: Flp-In-CHO, Membrane, filed as antagonist, time 40.0 min; remark: listed apart in the source
[7] = target: T4, Adenosine receptor A3 (Homo sapiens) (UniProt P0DMS8); details: Flp-In-CHO, Membrane, filed as antagonist, time 40.0 min
T4 sequence (whole entry): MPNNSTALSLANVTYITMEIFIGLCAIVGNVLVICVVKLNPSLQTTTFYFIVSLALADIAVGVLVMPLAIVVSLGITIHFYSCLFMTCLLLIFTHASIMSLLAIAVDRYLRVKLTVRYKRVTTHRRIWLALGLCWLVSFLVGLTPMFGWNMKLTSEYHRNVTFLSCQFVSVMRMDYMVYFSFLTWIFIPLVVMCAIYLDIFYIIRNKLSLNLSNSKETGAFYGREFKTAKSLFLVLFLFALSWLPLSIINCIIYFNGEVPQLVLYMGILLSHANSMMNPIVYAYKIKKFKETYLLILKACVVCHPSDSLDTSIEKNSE

Adenosine receptor A2a [8] = target: T5, Adenosine receptor A2a (Homo sapiens, UniProt P29274); details: Flp-In-CHO, Membrane, filed as antagonist, time 40.0 min
Adenosine receptor A2a [9] = target: T5, Adenosine receptor A2a; assay: Antagonist activity at human adenosine A2A receptor expressed in Flp-In-CHO cell membrane assessed as inhibition of NECA-induced cAMP accumulation in presence of forskolin measured after 40 mins by alpha screen LANCE assay; type: functional, cell membranes
Adenosine receptor A3 = target: T6, Adenosine receptor A3 (Homo sapiens, UniProt P0DMS8); assay: Antagonist activity at human adenosine A3 receptor expressed in Flp-In-CHO cell membrane assessed as inhibition of NECA-induced cAMP accumulation in presence of forskolin measured after 40 mins by alpha screen LANCE assay; type: functional, cell membranes
T6 sequence (P0DMS8 whole entry): T4 sequence (whole entry)

[10] = target: T7, Adenosine receptor A2b (Homo sapiens) (UniProt P29275); assay: as §1; type: functional; details: filed as antagonist; summary of the method: as §2
T7 sequence (whole entry): T2 sequence (P29275 whole entry)

[11] = target: T4, Adenosine receptor A3 (Homo sapiens); assay: Inhibition of CA200645 binding to NanoLuc-fused human Adenosine A3 receptor expressed in HEK293-A cells using furimazine as substrate preincubated for 3 hrs followed by ligand washout and further incubated for 60 mins with CA200645 by NanoBRET assay; type: cell-based
Summary of the method: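 HEK293A cells transiently transfected (PEI) with N-terminal Nluc-A3R cDNA, assayed 48 h post-transfection. Cells incubated with competing ligands for 3 h in binding buffer, then washed 6 × 20 min. 5 nM CA200645 added for 60 min at room temperature, then 10 μM furimazine (final). BRET read as 610/460 nm emission ratio at 25 °C. Nonspecific binding defined with 1 μM MRS1220.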

[12] = target: T3, Adenosine receptor A1 (Homo sapiens); assay: Displacement of [3H] DPCPX from human A1 adenosine receptor expressed in Flp-In-CHO cell membrane at 10 uM incubated for 4 hrs by microbeta scintillation counting method; type: cell membranes
Summary of the method: (§3)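 Membranes (15 μg) from hA1R-FlpInCHO cells incubated with competing ligand and about 1 nM [3H]DPCPX for 4 h at 25 °C. Binding buffer: HEPES, glucose, salts, 1 unit/mL ADA, pH 7.4. Filtration, ice-cold 0.9% NaCl washes, then β-counting. Nonspecific binding defined with 1 μM SLV320. Specific binding normalized to binding without competitor.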

[13] = target: T3, Adenosine receptor A1 (Homo sapiens); assay: Displacement of [3H] DPCPX from human A1 adenosine receptor expressed in Flp-In-CHO cell membrane at 1 uM incubated for 4 hrs by microbeta scintillation counting method; type: cell membranes; details: filed as antagonist; summary of the method: as §3
[14] = Solubility of the compound at 10 uM; type: physicochemical

T5 sequence (P29274 whole entry): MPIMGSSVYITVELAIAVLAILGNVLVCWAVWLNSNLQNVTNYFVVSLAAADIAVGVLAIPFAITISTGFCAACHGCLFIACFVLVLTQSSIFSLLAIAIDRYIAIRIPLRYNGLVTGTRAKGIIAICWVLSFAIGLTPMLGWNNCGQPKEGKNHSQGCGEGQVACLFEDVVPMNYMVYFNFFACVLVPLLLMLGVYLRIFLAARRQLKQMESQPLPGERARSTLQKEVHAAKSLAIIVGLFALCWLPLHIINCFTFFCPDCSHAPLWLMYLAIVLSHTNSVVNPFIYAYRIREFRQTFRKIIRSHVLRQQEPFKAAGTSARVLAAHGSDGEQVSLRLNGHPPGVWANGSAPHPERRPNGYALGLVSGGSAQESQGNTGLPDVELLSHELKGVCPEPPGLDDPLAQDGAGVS

| SMILES | Ki (Adenosine receptor A1 [1]) [nM] | Ki (Adenosine receptor A1 [2]) [nM] | Ki (Adenosine receptor A2b) [nM] | Ki (Adenosine receptor A1 [3]) [nM] | Ki (Adenosine receptor A1 [4]) [nM] | pKb [6] | Ki (Adenosine receptor A2a [9]) [nM] | Ki (Adenosine receptor A3) [nM] | also measured |
| --- | --- | --- | --- | --- | --- | --- | --- | --- | --- |
| CCCCn1c(=O)c2nc(C34CCC(C(=O)NCCCCCCCCN=[N+]=[N-])(CC3)CC4)[nH]c2n(CCCNC(=O)c2ccc(S(=O)(=O)F)cc2)c1=O | 10.2 | 2.4 | 6.7 | 3.7 | 16.1 |  |  |  |  |
| O[C@H]1CC[C@H](Nc2nc(-c3ccccc3)nc3[nH]ccc23)CC1 | 0.4 | 0.5 |  | 0.6 |  | 9.27 |  |  | pKb [5]: 9.44 |
| CCCn1c(=O)c2nc(C34CCC(C(=O)NCCCN=[N+]=[N-])(CC3)CC4)[nH]c2n(CCCNC(=O)c2ccc(S(=O)(=O)F)cc2)c1=O | 2.8 | 0.6 | 17.8 | 3.5 | 7.8 | 9.19 | 26.3 | 11 | pKb [7]: 7.96; pKb (Adenosine receptor A2a [8]): 7.58; pKb [5]: 8.56; pKb [10]: 7.75 |
| C#CCNC(=O)C12CCC(c3nc4c(=O)n(CCCC)c(=O)n(CCCNC(=O)c5ccc(S(=O)(=O)F)cc5)c4[nH]3)(CC1)CC2 | 30.9 | 585 |  | 26.1 | 38.8 | 6.23 |  | 46.8 | pKb [7]: 7.33; inhibition ([11]; filed as antagonist): Active; pKb [5]: 7.51 |
| CCCCn1c(=O)c2nc(C34CCC(C(=O)NCCCCN=[N+]=[N-])(CC3)CC4)[nH]c2n(CCCNC(=O)c2ccc(S(=O)(=O)F)cc2)c1=O |  |  | 26.3 |  |  |  | 166 | 4.9 |  |
| CCCCn1c(=O)c2nc(C3CCCCC3)[nH]c2n(CCCNC(=O)c2ccc(S(=O)(=O)F)cc2)c1=O |  | 26 |  | 12.1 |  | 7.59 |  |  | Activity [12]: inactive; Activity [13]: Active; solubility [14]: Insoluble |
| CCCn1c(=O)[nH]c2nc(-c3ccc(S(=O)(=O)N4CCN(c5ccc(Cl)cc5)CC4)cc3)[nH]c2c1=O |  |  | 1.3 |  |  |  |  |  | pKb [10]: 8.87 |
| CCCCn1c(=O)c2nc(C34CCC(C(=O)OC)(CC3)CC4)[nH]c2n(CCCNC(=O)c2ccc(S(=O)(=O)O)cc2)c1=O |  | 92 |  | 179 |  | 7.04 |  |  | inhibition [11]: inactive |
| C#CCCCCNC(=O)C12CCC(c3nc4c(=O)n(CCCC)c(=O)n(CCCNC(=O)c5ccc(S(=O)(=O)F)cc5)c4[nH]3)(CC1)CC2 | 3.9 | 0.6 | 35.4 | 1.6 | 9.3 |  |  | 43.7 | inhibition ([11]; filed as antagonist): Active |
| CCCCn1c(=O)c2nc(C34CCC(C(=O)NCCOCCOCCOCCN=[N+]=[N-])(CC3)CC4)[nH]c2n(CCCNC(=O)c2ccc(S(=O)(=O)F)cc2)c1=O |  |  | 95.5 |  |  |  | 36.3 | 8.3 |  |
| CCCCn1c(=O)c2nc(C34CCC(C(=O)NCCCN=[N+]=[N-])(CC3)CC4)[nH]c2n(CCCNC(=O)c2ccc(S(=O)(=O)O)cc2)c1=O |  | 87.5 |  | 605 |  | 7.06 |  |  | inhibition [11]: inactive |
| CCCCn1c(=O)c2nc(C34CCC(C(=O)NCCCN=[N+]=[N-])(CC3)CC4)[nH]c2n(CCCNC(=O)c2ccc(S(=O)(=O)F)cc2)c1=O |  |  | 79.4 |  |  |  | 38 | 4.2 | inhibition ([11]; filed as antagonist): Active |
| CCCCn1c(=O)c2nc(C34CCC(C(=O)NCCOCCOCCN=[N+]=[N-])(CC3)CC4)[nH]c2n(CCCNC(=O)c2ccc(S(=O)(=O)F)cc2)c1=O | 3.5 | 1.4 | 22.9 | 6.1 | 10 | 8.86 | 31.6 | 39.8 | pKb [7]: 7.4; pKb (Adenosine receptor A2a [8]): 7.5; pKb [5]: 8.45; pKb [10]: 7.64 |
| CCCCn1c(=O)c2nc(C34CCC(C(=O)OC)(CC3)CC4)[nH]c2n(CCCNC(=O)c2ccc(S(=O)(=O)F)cc2)c1=O |  | 17.1 |  | 17.3 | 89.3 | 7.77 |  |  | inhibition ([11]; filed as antagonist): Active |

From ChEMBL document CHEMBL5036326, “Development of Covalent, Clickable Probes for Adenosine A1 and A3 Receptors” (J Med Chem, 2021)
